The values below come from ChEMBL document CHEMBL4706684, “Discovering High Potent Hsp90 Inhibitors as Antinasopharyngeal Carcinoma Agents through Fragment Assembling Approach” (J Med Chem, 2021).

Data set [1] deals with T1, Heat shock protein HSP 90-alpha (Homo sapiens, UniProt P07900). As to the kind of experiment: Binding affinity to HSP90-alpha (unknown origin) expressed in Escherichia coli BL21 by SPR assay. (In general: SPR reads the build-up and loss of mass on a sensor chip optically.)
A further data set relates to HEK-293T. As to the kind of experiment: Cytotoxicity in HEK293T cells assessed as reduction in cell viability up to 20 uM incubated for 48 hrs by MTT assay. Format: cell-based. The following applies: human. A general note: Tetrazolium assays rely on reduction of a dye to a coloured formazan, in cell work by metabolically active cells.
A further data set relates to L02. Briefly: Toxicity in human L02 cells assessed as induction of apoptosis at 62.5 to 1000 nM incubated for 12 hrs by Annexin-V/FITC staining based FACS analysis. To be noted: l02, 12 h, 1 µM, dose 62.5-1000 nM. It counts as cell-based.
Data set [2] deals with T1, Heat shock protein HSP 90-alpha. As to the kind of experiment: Inhibition of HSP90-alpha in human CNE-2 cells assessed as reduction in PKB protein levels at 20 to 500 nM incubated for 24 hrs by immunoblot analysis. To be noted: dose 20-500 nM. It counts as cell-based. The procedure, abridged: (§1)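 CNE2 cells (RPMI 1640, 10% FBS, 37 °C, 5% CO₂) were incubated with inhibitor for 24 h, then lysed in RIPA buffer on ice for 30 min. Lysates were run on 8–12% SDS-PAGE and transferred to PVDF. Membranes were blocked with 5% milk and probed with primary antibodies overnight, then HRP secondaries. Detection was by chemiluminescence with actin as loading control.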
Background: A western blot detects proteins with antibodies after separation by electrophoresis.

Data set [3] relates to CNE-2. As to the kind of experiment: Induction of apoptosis in human CNE-2 cells assessed as reduction in HER2 protein level at 500 nM incubated for 24 hrs by immunoblot analysis. Format: functional, cell-based. The procedure, abridged: as §1
In data set [4] the test system is CNE-2. As to the kind of experiment: Induction of apoptosis in human CNE-2 cells assessed as Bcl-XL degradation at 70 nM incubated for 24 hrs in presence of HSP90-beta siRNA by immunoblot analysis. It counts as functional, cell-based.
Data set [5] concerns the target T1, Heat shock protein HSP 90-alpha. Briefly: Inhibition of HSP90-alpha in human CNE-2 cells assessed as reduction in PKB protein levels at 70 nM incubated for 24 hrs in presence of HSP90-alpha siRNA by immunoblot analysis. Format: cell-based. The gist of the method:
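CNE2 cells were transiently transfected with Hsp90 siRNA (siHsp90-1 or siHsp90-2) at 150 nM final using Lipofectamine 2000. They were then incubated with inhibitor for 24 h and immunoblotted: RIPA lysis, 8–12% SDS-PAGE, PVDF, overnight primary antibodies, HRP secondaries, chemiluminescence, actin as loading control.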

In data set [6] the test system is CNE-2. As to the kind of experiment: Antitumor activity against human CNE-2 cells xenografted in nu/nu mouse assessed as induction of tumor size shrinkage at 1 mg/kg, po for 32 days. Format: functional, organism-based. The following applies: time 32.0 day.
Data set [7] has as its system CNE-2. As to the kind of experiment: Antitumor activity against human CNE-2 cells xenografted in nu/nu mouse assessed as inhibition of tumor growth at 1 mg/kg, ip for 32 days. Format: functional, organism-based. The following applies: time 32.0 day.
Data set [8] deals with CNE-2. As to the kind of experiment: Cytotoxicity in human CNE-2 cells assessed as reduction in cell viability incubated for 48 hrs by MTT assay. It counts as cell-based. To be noted: CNE-2, 48 h. The procedure, abridged:
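Cells were seeded at 3 × 10³ cells per well and grown for 24 h at 37 °C in 5% CO₂. CNE2 was grown in RPMI 1640 and HeLa and HepG2 in DMEM, each with 10% FBS and 1% penicillin/streptomycin. Cells were exposed to 0−20 μM inhibitor for 48 h, with a DMSO solvent control. MTT (0.5 mg/mL) was then added for 3 h.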

The nature of data set [9]: Binding affinity to HSP90-alpha T184G mutant (unknown origin) expressed in Escherichia coli BL21 by SPR assay. The arrangement: species or system Homo sapiens. The gist of the method: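 SPR on a Biacore T200 at 25 °C with running buffer PBST (PBS pH 7.4, 0.005% Tween-20). Protein at 20 μg/mL in 10 mM sodium acetate pH 5.0 was immobilized on a CM5 chip, which was equilibrated overnight in PBST. Inhibitor serially diluted from 10 μM was injected at 30 μL/min with 120 s contact and 120 s dissociation.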

In data set [10] the test system is CNE-2. Briefly: Induction of apoptosis in human CNE-2 cells assessed as viable cells level at 20 nM incubated for 12 hrs by Annexin-V/FITC staining based FACS analysis (reference value: 96.7%). To be noted: read-out: Activity. It counts as cell-based. The procedure, abridged:
(§2)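 CNE2 cells (RPMI 1640 with 10% FBS) were seeded at 5 × 10⁴ cells per well. After 24 h they were treated with compound in 0.05% DMSO for 12 h. Cells were then washed twice with PBS, pelleted, and stained in binding buffer with Annexin V-FITC and PI for flow cytometry.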

The test system of data set [11] is CNE-2. Briefly: Induction of apoptosis in human CNE-2 cells assessed as necrosis cells level at 20 nM incubated for 12 hrs by Annexin-V/FITC staining based FACS analysis (reference value: 1.45%). Format: cell-based. To be noted: cne-2, 12 h, 0.02 µM.
For data set [12], the system named is CNE-2. Briefly: Induction of apoptosis in human CNE-2 cells assessed as viable cells level at 50 nM incubated for 12 hrs by Annexin-V/FITC staining based FACS analysis (reference value: 96.7%). Format: cell-based. To be noted: read-out: Activity. The procedure, abridged: as §2
Data set [13] deals with CNE-2. Briefly: Induction of apoptosis in human CNE-2 cells assessed as early apoptosis cells level at 50 nM incubated for 12 hrs by Annexin-V/FITC staining based FACS analysis (reference value: 1.45%). Format: cell-based. The following applies: cne-2, 12 h, 0.05 µM.
In data set [14] the test system is CNE-2. Briefly: Induction of apoptosis in human CNE-2 cells assessed as late apoptosis cells level at 100 nM incubated for 12 hrs by Annexin-V/FITC staining based FACS analysis (reference value: 1.45%). It counts as cell-based. The following applies: cne-2, 12 h, 0.1 µM.
Data set [15] concerns CNE-2. As to the kind of experiment: Induction of apoptosis in human CNE-2 cells assessed as necrosis cells level at 100 nM incubated for 12 hrs by Annexin-V/FITC staining based FACS analysis (reference value: 1.45%). Format: cell-based. The following applies: cne-2, 12 h, 0.1 µM.
Data set [16] relates to CNE-2. As to the kind of experiment: Induction of apoptosis in human CNE-2 cells assessed as early apoptosis cells level at 500 nM incubated for 12 hrs by Annexin-V/FITC staining based FACS analysis (reference value: 1.45%). It counts as cell-based. The following applies: cne-2, 12 h, 0.5 µM.
Data set [17] relates to CNE-2. Briefly: Induction of apoptosis in human CNE-2 cells assessed as viable cells level at 70 nM incubated for 12 hrs by Annexin-V/FITC staining based FACS analysis (reference value: 93.2%). It counts as cell-based. The following applies: read-out: Activity. The procedure, abridged: as §2
For data set [18], the system named is CNE-2. Briefly: Induction of apoptosis in human CNE-2 cells assessed as early apoptosis cells level at 70 nM incubated for 12 hrs by Annexin-V/FITC staining based FACS analysis (reference value: 3.1%). Format: cell-based. The following applies: cne-2, 12 h, 0.07 µM.
Data set [19] deals with CNE-2. Briefly: Induction of apoptosis in human CNE-2 cells overexpressing HSP90 assessed as viable cells level at 70 nM incubated for 12 hrs by Annexin-V/FITC staining based FACS analysis (reference value: 93.2%). It counts as cell-based. To be noted: read-out: Activity.
The subject of data set [20] is CNE-2. Briefly: Induction of apoptosis in human CNE-2 cells overexpressing HSP90 assessed as early apoptosis cells level at 70 nM incubated for 12 hrs by Annexin-V/FITC staining based FACS analysis (reference value: 3.1%). Format: cell-based. To be noted: cne-2, 12 h, 0.07 µM.
The test system of data set [21] is CNE2 (Homo sapiens). As to the kind of experiment: Induction of apoptosis in human CNE2 cells at 70 nM incubated for 12 hrs in presence of HSP90-beta siRNA by Annexin-V/FITC staining based FACS analysis. To be noted: cne2, 12 h, 0.07 µM.
Data set [22] has as its system CNE2 (Homo sapiens). As to the kind of experiment: Induction of apoptosis in human CNE2 cells at 70 nM incubated for 12 hrs in presence of HSP90-alpha siRNA by Annexin-V/FITC staining based FACS analysis. To be noted: cne2, 12 h, 0.07 µM.

Structures are written as SMILES. Calls of active or inactive are those of the source. The calls are words filed in the database; no cut-off is given here.

Turning to `CC(C)(C)c1ccc(Cn2cc(-c3cc(O)c(O)c(O)c3)nn2)cc1`, the Kd (usually the concentration at which binding is half-saturated) was determined as 0.063 µM in data set [1] and 81.4 µM in data set [9]. Also, the Activity entry in the data set on HEK-293T is “Non-Toxic”; with L02, “Non-Toxic”; in the data set with CNE-2 [11], 0.17%; in the data set with CNE-2 [13] it was 7.17%; in the data set on CNE-2 [14] it was 15.6%; with CNE-2 [15], 0.57%. The Activity in the data set on CNE-2 [16] is on record as 33.6%; in the data set with CNE-2 [18], 13.7%; in the data set with CNE-2 [20], 3.96%; in the data set on CNE2 (Homo sapiens) [21], “Non-Toxic”; in the data set on CNE2 (Homo sapiens) [22] it was “Non-Toxic”. Further, in data set [2], the inhibition entry is “Active”. Besides, the result in the data set on CNE-2 [3] and in the data set on CNE-2 [6] was Active. Moreover, the result with CNE-2 [4] was inactive. Moreover, the inhibition entry in data set [5] is “inactive”. The TGI result with CNE-2 [7] was “Active”. Moreover, in the data set with CNE-2 [8], the IC50 (commonly the concentration that inhibits the measured activity by half) came out at 0.04 µM. The viability at 0.02 µM in the data set on CNE-2 [10] was 93.6%. The viability at 0.05 µM in the data set with CNE-2 [12] is 77.2%. Besides, the figures for the viability at 0.07 µM in the data set on CNE-2 [17] and in the data set on CNE-2 [19] were 75% and 94%, respectively.
